{"source": "ChEMBL document CHEMBL2311339", "about": "“Identification of GZD824 as an orally bioavailable inhibitor that targets phosphorylated and nonphosphorylated breakpoint cluster region-Abelson (Bcr-Abl) kinase and overcomes clinically acquired mutation-induced resistance against imatinib” (J Med Chem, 2013)", "key": {"[1]": {"test": "Cytotoxicity against human SUP-B15 cells expressing BCR-ABL assessed as growth inhibition after 72 hrs by CCK-8 assay", "assay_type": "functional, cell-based", "settings": "SUP-B15, 72 h", "in_short": "(§1)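 Log-phase human leukemia cells were seeded at about 3000 cells/well and treated 24 h later for 72 h. CCK-8 was then incubated with the cells for 3 h and read as OD450 − OD650. Viability was normalized to vehicle wells and cell-free blanks, and IC50 taken as the mean of three experiments.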"}, "[2]": {"biological_target": "Platelet-derived growth factor receptor beta (Homo sapiens) (UniProt P09619)", "sequence (P09619 whole entry)": "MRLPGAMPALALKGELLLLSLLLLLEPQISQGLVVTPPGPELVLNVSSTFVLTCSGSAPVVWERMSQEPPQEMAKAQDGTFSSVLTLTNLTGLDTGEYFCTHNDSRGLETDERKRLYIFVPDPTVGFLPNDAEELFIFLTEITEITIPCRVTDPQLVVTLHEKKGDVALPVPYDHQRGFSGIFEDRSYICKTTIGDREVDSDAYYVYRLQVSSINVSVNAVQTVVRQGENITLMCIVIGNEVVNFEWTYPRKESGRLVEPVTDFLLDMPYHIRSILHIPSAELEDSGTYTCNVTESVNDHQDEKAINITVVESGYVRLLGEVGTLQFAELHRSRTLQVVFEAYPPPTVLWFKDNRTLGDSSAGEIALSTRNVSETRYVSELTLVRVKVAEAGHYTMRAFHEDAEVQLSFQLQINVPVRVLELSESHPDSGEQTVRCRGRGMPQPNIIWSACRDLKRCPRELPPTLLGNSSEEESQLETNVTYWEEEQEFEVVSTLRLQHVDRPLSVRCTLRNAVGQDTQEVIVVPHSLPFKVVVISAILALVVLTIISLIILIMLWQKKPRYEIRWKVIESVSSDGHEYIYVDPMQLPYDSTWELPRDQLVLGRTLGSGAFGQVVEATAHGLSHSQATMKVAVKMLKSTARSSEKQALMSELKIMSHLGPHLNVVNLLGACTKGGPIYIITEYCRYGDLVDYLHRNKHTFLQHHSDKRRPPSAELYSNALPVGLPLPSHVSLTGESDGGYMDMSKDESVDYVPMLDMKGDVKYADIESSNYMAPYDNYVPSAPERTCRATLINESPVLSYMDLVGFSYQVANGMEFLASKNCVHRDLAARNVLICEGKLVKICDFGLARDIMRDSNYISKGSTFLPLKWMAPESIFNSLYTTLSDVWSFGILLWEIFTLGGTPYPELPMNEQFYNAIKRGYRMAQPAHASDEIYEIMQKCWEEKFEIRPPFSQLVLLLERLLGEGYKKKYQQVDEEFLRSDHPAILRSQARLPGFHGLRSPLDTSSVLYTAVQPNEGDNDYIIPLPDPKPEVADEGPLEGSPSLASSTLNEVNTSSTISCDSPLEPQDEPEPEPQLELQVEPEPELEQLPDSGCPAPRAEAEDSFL", "test": "Binding affinity to PDGFRbeta (unknown origin) at 10 nM after 2 hrs by FRET assay"}, "[3]": {"test": "Plasma concentration in rat after 24 hrs", "assay_type": "ADME", "in_short": "(§2)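 Bismesylate salt given to rats as a single iv dose of 5 mg/kg or a single oral dose of 25 mg/kg. Plasma drug levels were followed over time to derive the PK parameters. The 12 h and 24 h plasma levels come from the oral 25 mg/kg dose.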"}, "K562 [4]": {"tested_on": "K562", "test": "Cytotoxicity against imatinib-resistant human K562 cells expressing BCR-ABL Q252H mutant assessed as growth inhibition after 72 hrs by CCK-8 assay", "assay_type": "functional, cell-based", "settings": "K562, 72 h", "in_short": "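The K562 subline was made imatinib-resistant by 3 months of exposure to imatinib from 0.1 to 5 μM, followed by clonal selection and sequencing to confirm Q252H. Cells were seeded at about 3000 cells/well, treated 24 h later for 72 h, then given CCK-8 for 3 h. Read-out was OD450 − OD650 normalized to vehicle; IC50 is the mean of three experiments.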"}, "U-937": {"tested_on": "U-937", "test": "Cytotoxicity against human U937 cells […] assessed as growth inhibition after 72 hrs by CCK-8 assay", "assay_type": "functional, cell-based", "settings": "U-937, 72 h", "in_short": "as §1"}, "[5]": {"biological_target": "Tyrosine-protein kinase ABL1 (Homo sapiens, UniProt P00519, M351T)", "test": "Inhibition of human recombinant ABL1 M351T mutant expressed in insect cells after 30 mins by FRET assay", "assay_type": "cell-based"}, "Caco-2": {"tested_on": "Caco-2", "test": "Efflux ratio of permeability from […] in human Caco2 cells", "assay_type": "ADME, cell-based"}, "[6]": {"test": "Cytotoxicity against mouse BA/F3 cells expressing BCR-ABL L248V mutant assessed as growth inhibition after 72 hrs by CCK-8 assay", "settings": "BaF3, 72 h"}, "[7]": {"biological_target": "Tyrosine-protein kinase ABL1 (Homo sapiens, UniProt P00519, T315I)", "test": "Binding affinity to phosphorylated ABL1 T315I mutant (unknown origin) after 1 hr"}, "[8]": {"biological_target": "Tyrosine-protein kinase ABL1 (Homo sapiens, UniProt P00519, E255K)", "test": "Inhibition of human recombinant ABL1 E255K mutant expressed in insect cells after 30 mins by FRET assay", "assay_type": "cell-based"}, "[9]": {"biological_target": "Tyrosine-protein kinase ABL1 (Homo sapiens, UniProt P00519)", "test": "Inhibition of human recombinant wild type ABL1 expressed in insect cells after 30 mins by FRET assay", "assay_type": "cell-based"}, "[10]": {"biological_target": "Receptor-type tyrosine-protein kinase FLT3 (Homo sapiens) (UniProt P36888)", "sequence (P36888 whole entry)": "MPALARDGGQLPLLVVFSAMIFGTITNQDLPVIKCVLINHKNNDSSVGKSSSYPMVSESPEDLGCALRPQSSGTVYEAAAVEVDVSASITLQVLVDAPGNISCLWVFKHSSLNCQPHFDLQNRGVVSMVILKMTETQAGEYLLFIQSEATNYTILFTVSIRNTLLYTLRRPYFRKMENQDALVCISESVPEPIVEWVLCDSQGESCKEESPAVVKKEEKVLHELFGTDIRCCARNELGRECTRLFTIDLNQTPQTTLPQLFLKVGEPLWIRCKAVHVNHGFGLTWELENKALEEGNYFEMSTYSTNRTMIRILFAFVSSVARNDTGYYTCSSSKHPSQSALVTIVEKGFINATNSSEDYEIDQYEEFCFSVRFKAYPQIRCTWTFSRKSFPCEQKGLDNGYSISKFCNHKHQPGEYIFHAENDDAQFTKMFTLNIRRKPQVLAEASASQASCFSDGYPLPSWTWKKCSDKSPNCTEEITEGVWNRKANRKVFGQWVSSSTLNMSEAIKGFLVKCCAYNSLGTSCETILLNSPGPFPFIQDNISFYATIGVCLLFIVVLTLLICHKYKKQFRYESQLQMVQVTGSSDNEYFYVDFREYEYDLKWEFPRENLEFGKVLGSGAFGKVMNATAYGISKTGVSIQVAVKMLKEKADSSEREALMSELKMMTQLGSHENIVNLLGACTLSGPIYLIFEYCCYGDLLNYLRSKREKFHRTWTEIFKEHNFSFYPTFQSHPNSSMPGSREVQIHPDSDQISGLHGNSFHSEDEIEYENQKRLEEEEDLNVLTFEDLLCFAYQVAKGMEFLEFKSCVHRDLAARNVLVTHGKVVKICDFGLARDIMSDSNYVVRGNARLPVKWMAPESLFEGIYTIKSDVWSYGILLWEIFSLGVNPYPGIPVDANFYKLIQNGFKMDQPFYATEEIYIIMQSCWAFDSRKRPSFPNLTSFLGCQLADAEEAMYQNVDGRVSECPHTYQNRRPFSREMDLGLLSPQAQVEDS", "test": "Binding affinity to FLT3 (unknown origin) at 10 nM after 2 hrs by FRET assay"}, "[11]": {"biological_target": "Tyrosine-protein kinase ABL1 (Homo sapiens, UniProt P00519, G250E)", "assay_type": "cell-based"}, "K562 [12]": {"tested_on": "K562", "test": "Antitumor activity against human K562 cells xenografted in mouse assessed as eradication of tumor at 5 to 10 mg/kg, po qd for 6 days", "assay_type": "functional, organism-based"}, "K562 [13]": {"tested_on": "K562", "test": "Antitumor activity against human K562 cells xenografted in mouse assessed as decrease in tumor recurrence at 2 mg/kg, po qd for 20 days", "assay_type": "functional, organism-based", "set-up": "dose 2 mg/kg"}, "BaF3 [14]": {"tested_on": "BaF3", "test": "Antitumor activity against mouse BA/F3 cells expressing wild type BCR-ABL allografted in SCID mouse assessed as inhibition of tumor growth at 50 to 100 mg/kg/day, po qd for 14 days", "assay_type": "functional, organism-based", "in_short": "(§3)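 Ba/F3 cells stably expressing Bcr-Abl (wild type or mutant) were grown in RPMI 1640 with 10% FBS and no IL-3, then suspended in saline (2.5 × 10^7 cells/mL) and given as 0.2 mL s.c. in the right flank. Groups were randomised at 100−200 mm3. Once-daily oral gavage for 14 days in DMSO/Cremophor/ethanol/saline vehicle; reference imatinib 50 or 100 mg/kg/day. Volume L × W²/2 every 2 days; n = 10; t test versus vehicle.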"}, "[15]": {"biological_target": "Proto-oncogene tyrosine-protein kinase Src (Homo sapiens) (UniProt P12931)", "sequence (P12931 2-536 limits assumed)": "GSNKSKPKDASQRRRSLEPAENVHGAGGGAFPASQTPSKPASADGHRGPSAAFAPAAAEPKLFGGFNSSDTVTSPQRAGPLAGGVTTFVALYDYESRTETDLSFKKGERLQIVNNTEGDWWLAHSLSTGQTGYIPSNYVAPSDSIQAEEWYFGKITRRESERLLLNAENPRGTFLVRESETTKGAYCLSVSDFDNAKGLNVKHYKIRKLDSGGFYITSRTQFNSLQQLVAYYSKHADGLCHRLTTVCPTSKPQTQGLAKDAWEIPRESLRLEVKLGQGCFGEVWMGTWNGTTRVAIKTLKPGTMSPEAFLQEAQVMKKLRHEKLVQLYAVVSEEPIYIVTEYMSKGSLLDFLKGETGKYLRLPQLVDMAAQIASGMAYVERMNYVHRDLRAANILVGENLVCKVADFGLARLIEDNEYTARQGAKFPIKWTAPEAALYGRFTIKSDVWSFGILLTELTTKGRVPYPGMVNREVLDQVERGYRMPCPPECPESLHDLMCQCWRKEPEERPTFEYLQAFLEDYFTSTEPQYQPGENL", "test": "Binding affinity to SRC (unknown origin) at 10 nM after 2 hrs by FRET assay"}, "[16]": {"test": "Mean residence time in rat at 5 mg/kg, iv", "assay_type": "ADME, organism-based", "set-up": "dose 5 mg/kg, route intravenous", "settings": "in vivo", "in_short": "as §2"}, "[17]": {"biological_target": "Tyrosine-protein kinase receptor Tie-1 (Homo sapiens) (UniProt P35590)", "sequence (P35590 whole entry)": "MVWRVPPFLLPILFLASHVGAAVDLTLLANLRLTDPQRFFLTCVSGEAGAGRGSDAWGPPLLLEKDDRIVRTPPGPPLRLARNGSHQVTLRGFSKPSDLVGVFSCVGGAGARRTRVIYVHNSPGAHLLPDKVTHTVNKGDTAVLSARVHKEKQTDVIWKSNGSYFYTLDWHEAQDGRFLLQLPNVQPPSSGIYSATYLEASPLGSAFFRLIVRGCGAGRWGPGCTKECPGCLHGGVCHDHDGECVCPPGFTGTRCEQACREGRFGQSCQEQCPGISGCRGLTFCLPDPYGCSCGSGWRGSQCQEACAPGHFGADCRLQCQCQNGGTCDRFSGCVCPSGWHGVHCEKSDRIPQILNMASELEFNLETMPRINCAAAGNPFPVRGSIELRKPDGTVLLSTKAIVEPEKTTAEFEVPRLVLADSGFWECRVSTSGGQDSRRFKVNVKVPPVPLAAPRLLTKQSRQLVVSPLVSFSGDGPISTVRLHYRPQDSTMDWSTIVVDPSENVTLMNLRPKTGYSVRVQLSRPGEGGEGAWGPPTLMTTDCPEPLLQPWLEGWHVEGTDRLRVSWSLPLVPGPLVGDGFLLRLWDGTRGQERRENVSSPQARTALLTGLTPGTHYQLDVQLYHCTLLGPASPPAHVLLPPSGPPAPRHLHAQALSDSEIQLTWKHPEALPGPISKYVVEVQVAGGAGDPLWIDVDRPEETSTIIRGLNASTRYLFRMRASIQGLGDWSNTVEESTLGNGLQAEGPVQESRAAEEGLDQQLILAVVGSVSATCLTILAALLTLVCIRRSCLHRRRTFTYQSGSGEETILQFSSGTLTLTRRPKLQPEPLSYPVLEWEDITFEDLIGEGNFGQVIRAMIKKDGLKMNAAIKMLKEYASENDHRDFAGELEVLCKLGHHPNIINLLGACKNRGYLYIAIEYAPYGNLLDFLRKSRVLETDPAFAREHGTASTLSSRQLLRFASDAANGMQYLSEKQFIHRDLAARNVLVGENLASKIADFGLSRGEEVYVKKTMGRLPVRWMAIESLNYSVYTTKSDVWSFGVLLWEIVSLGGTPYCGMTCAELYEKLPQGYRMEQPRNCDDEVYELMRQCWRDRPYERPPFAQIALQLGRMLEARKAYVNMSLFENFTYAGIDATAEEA", "test": "Binding affinity to TIE1 (unknown origin) at 10 nM after 2 hrs by FRET assay"}, "[18]": {"test": "Cytotoxicity against mouse BA/F3 cells expressing BCR-ABL Y253F mutant assessed as growth inhibition after 72 hrs by CCK-8 assay", "settings": "BaF3, 72 h"}, "BaF3 [19]": {"tested_on": "BaF3", "test": "Antitumor activity against mouse BA/F3 cells expressing BCR-ABL T315I mutant allografted in po dosed SCID mouse assessed as inhibition of tumor growth administered qd for 14 days", "assay_type": "functional, organism-based", "in_short": "as §3"}, "[20]": {"test": "Clearance in rat at 25 mg/kg, po", "assay_type": "ADME, organism-based", "set-up": "dose 25 mg/kg, route oral", "settings": "in vivo", "in_short": "as §2"}, "[21]": {"biological_target": "Tyrosine-protein kinase ABL1 (Homo sapiens, UniProt P00519, Q252H)", "assay_type": "cell-based"}, "[22]": {"test": "Antitumor activity against mouse BA/F3 cells expressing BCR-ABL T315I mutant allografted in SCID mouse assessed as increase in median survival at 20 mg/kg/day, po qd for 10 days", "assay_type": "functional, BaF3", "in_short": "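Ba/F3 Bcr-Abl T315I cells stably carrying firefly luciferase, in saline, were injected i.v. into SCID nude mice (2 × 10^6 cells/0.1 mL). Imaging began 5−7 days later: i.p. D-luciferin, halothane anaesthesia, images after 5 min. Mice were randomised by signal and dosed by oral gavage once daily for 10 days (5, 10, 20 mg/kg/day; imatinib 100 mg/kg; vehicle). Luminescence was quantified; survival by Kaplan−Meier with log-rank test.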"}, "MOLT-4": {"tested_on": "MOLT-4", "test": "Cytotoxicity against human MOLT4 cells […] assessed as growth inhibition after 72 hrs by CCK-8 assay", "assay_type": "functional, cell-based", "settings": "MOLT-4, 72 h", "in_short": "as §1"}, "BaF3 [23]": {"tested_on": "BaF3", "test": "Antitumor activity against mouse BA/F3 cells expressing BCR-ABL T315I mutant allografted in SCID mouse assessed as induction of tumor regression at 20 mg/kg/day, po qd for 14 days", "assay_type": "functional, organism-based", "in_short": "as §3"}, "[24]": {"biological_target": "Tyrosine-protein kinase ABL1 (Homo sapiens, UniProt P00519, H396P)", "test": "Binding affinity to non phosphorylated ABL1 H396P mutant (unknown origin) after 1 hr"}, "Rattus norvegicus": {"tested_on": "Rattus norvegicus", "test": "Volume of distribution at steady state in rat at 25 mg/kg, po", "assay_type": "ADME, organism-based", "set-up": "dose 25 mg/kg, route oral", "settings": "in vivo", "in_short": "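Test compound given to rats as its bismesylate salt in a single dose, 5 mg/kg iv or 25 mg/kg by mouth. Plasma drug levels were monitored after dosing, and PK parameters including Vss were reported per route.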"}, "BaF3 [25]": {"tested_on": "BaF3", "test": "Antitumor activity against mouse BA/F3 cells expressing BCR-ABL T315I mutant allografted in SCID mouse assessed as suppression of cell proliferation at 1 to 20 mg/kg/day, po qd for 10 days", "assay_type": "functional, organism-based"}}, "note": "Activity calls are given as the source filed them. The calls are words filed in the database; no cut-off is given here."}
{"smiles": "Cc1ccc(C(=O)Nc2ccc(CN3CCN(C)CC3)c(C(F)(F)F)c2)cc1C#Cc1cnc2[nH]ncc2c1", "note": "[OLVEREMBATINIB]", "values": [{"measurement": "IC50", "setting": "[1]", "result": 2.5, "unit": "nM"}, {"measurement": "Activity", "setting": "[2]", "result": "inactive"}, {"measurement": "concentration at 24 h", "setting": "[3]", "result": 0.169, "unit": "µM"}, {"measurement": "IC50", "setting": "K562 [4]", "result": 4.5, "unit": "nM"}, {"measurement": "IC50", "setting": "U-937", "result": 390, "unit": "nM"}, {"measurement": "IC50", "setting": "[5]", "result": 0.29, "unit": "nM"}, {"measurement": "Ratio", "setting": "Caco-2", "result": 0.9}, {"measurement": "IC50", "setting": "[6]", "result": 7.3, "unit": "nM"}, {"measurement": "Kd", "setting": "[7]", "result": 3.2, "unit": "nM"}, {"measurement": "IC50", "setting": "[8]", "result": 0.27, "unit": "nM"}, {"measurement": "IC50", "setting": "[9]", "result": 0.34, "unit": "nM"}, {"measurement": "Activity", "setting": "[10]", "result": "inactive"}, {"measurement": "IC50", "setting": "[11]", "result": 0.71, "unit": "nM"}, {"measurement": "Activity", "setting": "K562 [12]", "result": "Active"}, {"measurement": "Activity", "setting": "K562 [13]", "result": "inactive"}, {"measurement": "TGI", "setting": "BaF3 [14]", "result": "Dose-dependent effect"}, {"measurement": "Activity", "setting": "[15]", "result": "inactive"}, {"measurement": "MRT", "setting": "[16]", "result": 6.7, "unit": "h"}, {"measurement": "Activity", "setting": "[17]", "result": "inactive"}, {"measurement": "IC50", "setting": "[18]", "result": 11, "unit": "nM"}, {"measurement": "TGI", "setting": "BaF3 [19]", "result": "Active"}, {"measurement": "CL/F", "setting": "[20]", "result": 3.6, "unit": "L/h/kg"}, {"measurement": "IC50", "setting": "[21]", "result": 0.15, "unit": "nM"}, {"measurement": "Survival", "setting": "[22]", "result": 31.9, "unit": "days"}, {"measurement": "IC50", "setting": "MOLT-4", "result": 26.3, "unit": "nM"}, {"measurement": "Activity", "setting": "BaF3 [23]", "result": "Active"}, {"measurement": "Kd", "setting": "[24]", "result": 0.18, "unit": "nM"}, {"measurement": "Vdss", "setting": "Rattus norvegicus", "result": 53.2, "unit": "L/kg"}, {"measurement": "Activity", "setting": "BaF3 [25]", "result": "Dose-dependent effect"}]}
